# Screening results from PubChem BioAssay.
# HUVEC prolif 384 = inhibitors of human endothelial cell proliferation | HUVEC proliferation, CellTiter-Glo luminescence, 72 h; stronger effect = lower value | viability, % at 10 µM (by protocol) | 86,000 compounds, 1.1% hits | AID 648;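 active means viability at or below 30%; inactive means viability above 30%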;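 further: 100% = median luminescence of DMSO-only cell control wells on each plate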
# bCat KO growth = beta-catenin-lacking colon tumor cell growth suppression. AID 818. HCT116 beta-catenin knockout viability, CellTiter-Glo, 60 h; stronger effect = lower value. viability, % at 10 µM. 140,000 compounds, 1.5% hits;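 active means viability at or under a set limit, the compound median less 4 SD, cut at about 6% in these data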;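 further: 0% = Hyamine 1622 control at 20 µM and 100% = untreated cell control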
# Fibroblast inh = blocks proliferation of human lung fibroblasts; LL 47 human lung fibroblast viability, ATP luminescence; stronger effect = lower value; viability, % at 10 µM; 85,000 compounds, 1.1% hits;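 active means viability at or below 50% in the single dose screen; inactive means viability above 50%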;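 further: compound exposure lasted 72 h before the ATP readout; 100% = median luminescence of untreated cell-only wells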
#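 material = human LL 47 lung fibroblast cells | dosing = compounds added from tenfold dosing solution, 0.1% DMSO final | timing = overnight cell rest, 72 h compound treatment at 37 °C | measured by = CellTiter-Glo luminescence measuring cellular ATP | evaluation = % viability versus median cells-only luminescence | control set = cell-only wells, no compound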
# HCT116 PTEN-null = PTEN-deleted cell growth suppression | HCT116 PTEN-null viability, CellTiter-Glo, 60 h; stronger effect = lower value | viability, % at 10 µM | 140,000 compounds, 1.2% hits;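 active means viability at or below a set limit, 4 SD under the median of all tested compounds, cut at about 3.7% in these data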;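 further: PTEN knockout HCT116 line with beta catenin targeted HCT116 as companion control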
# H69AR growth 86K = growth inhibitors of human H69AR lung tumor cells; H69AR lung tumor viability, ATP luminescence, 72 h; stronger effect = lower value; viability, % at 10 µM; 85,000 compounds, 6% hits; AID 598;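 active means viability at or below 40%; inactive means viability above 40%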;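 further: multidrug resistant small cell line overexpressing MRP-1 efflux transporter; 100% = mean luminescence of untreated control wells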
# * = called active by the depositor; / = no result given. This is one part of a sample in which hits are shown more often than they occur.
SMILES,HUVEC prolif 384,bCat KO growth,Fibroblast inh,HCT116 PTEN-null,H69AR growth 86K
Cc1ccc(-n2nnc3c(=O)n(Cc4cc(C)ccc4C)cnc32)cc1,63,75,99,80,33*
CC(=Nc1cccc(C)c1)c1sc2ccccc2c1O,86,84,109,87,44
COc1ccccc1NC(=O)Nc1cc(NC(=O)Nc2ccccc2OC)c(C)nc1C,/,56,/,57,/
Cc1cnc(C(=O)OCC(=O)Nc2oc(-c3ccccc3)c(-c3ccccc3)c2C#N)cn1,98,99,71,96,34*
COc1ccc(CC(=O)Nc2ccc3c(c2)OCO3)cc1S(=O)(=O)N1CCOCC1,104,77,102,77,81
COc1ccccc1N1CCN(C(=O)C2CC=CCC2C(=O)O)CC1 (stereo not drawn),95,111,96,96,101
Cc1ccc(S(=O)(=O)n2c([N+](=O)[O-])cnc2C)c(C)c1C,/,89,/,97,/
ClC(Cl)(c1nnnn1-c1ccccc1)c1nnnn1-c1ccccc1,/,1.3*,/,1.9*,/
CCC1Oc2ccc(C)cc2N(CC(=O)N(Cc2cccnc2)Cc2ccc(C)o2)C1=O (stereo not drawn),89,76,97,78,58
COc1ccccc1-c1c(C)nn2c(N3CCN(c4ccccc4OC)CC3)cc(C)nc12,81,15,106,36,93
O=C(Nc1nc2ccccc2n1CCN1CCCCC1)C1CCCCC1,107,43,87,56,31*
Cn1nc(-c2ccc(C(=O)Nc3cccnc3)cc2)c2ccccc2c1=O,96,98,107,94,85
CCOC(=O)c1cnc2c(N=Nc3ccccc3)c(N)nn2c1N,/,86,/,95,/
COc1ccccc1N1CCN(c2nc3ccccn3c(=O)c2C=O)CC1,/,85,/,91,/
CCN(CC)CCNC(=O)c1cc2c(-c3ccc(Cl)cc3)nn(C)c2s1,2.8*,1.5*,21*,1.1*,2.5*
Cc1cc(NS(=O)(=O)c2ccccc2)c([N+](=O)[O-])cc1C,/,88,/,90,/
COc1ccc(/C=N/OCC(=O)N(Cc2ccc(OC)cc2)c2ccccc2C(=O)O)cc1,/,90,/,96,/
Cc1cc(N2CCOCC2)n2ncc(-c3ccccc3)c2n1,77,92,81,91,28*
O=C(NCc1ccccc1)c1cccc(NS(=O)(=O)c2cccc3cccnc23)c1,/,90,/,103,/
COc1cccc(C(=O)Nc2nc3ccccc3[nH]2)c1,68,75,60,81,32*
COc1ccc(-c2nc(-c3ccc(NC(=O)c4ccc(Br)o4)cc3)no2)cc1OC,35,95,63,95,3.5*
CC(C)Cn1c(=O)c(C(=O)Nc2ccccc2S(N)(=O)=O)c(O)c2ccccc21,/,96,/,81,/
COc1cc(NC(=O)CSc2nc3c(C)ccc(C)c3cc2C)c(C(=O)O)cc1OC,/,98,/,93,/
Cc1nnc(-c2ccccc2)c(=O)n1/N=C/c1c(O)ccc2ccccc12,/,4.5*,/,4,/
CCOc1cccc(-c2nnc3n2N=C(c2cc(OC)ccc2OC)CS3)c1,56,18,60,18,21*
SMILES,HUVEC prolif 384,bCat KO growth,Fibroblast inh,HCT116 PTEN-null,H69AR growth 86K
CCCSc1nc2c(cnn2-c2ccc(C)cc2)c(=O)[nH]1,11*,70,91,53,13*
O=S(=O)(Nc1cc(Sc2cccc3cccnc23)c(O)c2ccccc12)c1ccccc1,/,1.3*,/,1.2*,/
Cc1cccc(C)c1NC(=S)N/N=C/c1ccc(OCCC(C)C)cc1,/,72,/,59,/
Cc1c(CCOC(=O)C23CC4CC(CC(C4)C2)C3)sc[n+]1Cc1ccccc1,/,76,/,78,/
C=CCn1c(SCC(=O)NCc2ccc3c(c2)OCO3)nc2scc(-c3ccccc3)c2c1=O,83,78,102,79,66
O=S(=O)(/N=C(/c1ccccc1)N1CCCCC1)c1ccccc1,/,98,/,99,/
CCOC(=O)c1c(-c2ccccc2)oc2ccc(O)c(CN3CCCC3)c12,3.5*,17,59,15,5.3*
Cc1nnc(-c2cnn(C)c2N)n1Cc1cccc(Cl)c1,101,90,111,85,106
Cc1ccc(C2C(/C=C3/SC(=S)NC3=O)=C(c3cccs3)Oc3ccccc32)cc1 (stereo not drawn),49,64,92,60,14*
Cc1ccc(/C=C/C(=O)c2ccccc2)cc1,79,0.9*,49*,0.4*,85
Cc1ccc(C(=O)N/C(=C\c2ccc(-c3ccc([N+](=O)[O-])cc3)o2)C(=O)NC2CCS(=O)(=O)C2)cc1 (stereo not drawn),/,85,/,85,/
O=C(O)c1ccccc1C(=O)Nc1ccc(S(=O)(=O)NC2CCCCC2)cc1,/,92,/,90,/
O=C(COC(=O)c1cc(-c2ccc(Cl)s2)nc2ccccc12)NCc1ccco1,64,53,95,62,27*
CC1CCN(c2nc(/C=C/c3ccccc3)nc3ccccc23)CC1,/,76,/,84,/
COc1ccc(N2CCN(Cc3nc(N)nc(Nc4ccccc4OC)n3)CC2)cc1,98,86,103,96,7.7*
COc1ccc(C(C)=O)cc1CSc1nc2ccccc2o1,90,1.1*,95,1.0*,90
Cc1csc(NC(=O)CSc2nnc(-c3ccc(S(=O)(=O)N4CCCC4)cc3)o2)n1,113,72,96,73,34*
Cc1ccc(N=C2C(=S)N(c3ccc(C)cc3)C(=N)N2/N=C/c2ccc(Cl)cc2)cc1,75,87,85,90,2.7*
Cc1ccc(Cn2ncc(Cl)c(Cl)c2=O)cc1,/,2.7*,/,1.7*,/
CC(O)CN=c1cc(-c2ccccc2)oc2ccc(Cl)cc12 (stereo not drawn),78,5.7*,69,5,29*
CCNC(=O)c1c(NC(=O)C2COc3ccccc3O2)sc2c1CCCC2 (stereo not drawn),54,84,87,72,72
Cc1ccc(C)c(NC(=S)c2ccccn2)c1,87,2.7*,80,3.8*,2.7*
N#Cc1ccc(-c2cccnc2)nc1SCC(=O)Nc1sc2c(c1C#N)CCC2,38,87,31*,93,101
CCOc1ccccc1CNC(=O)c1c([N+](=O)[O-])c(C)nn1C,/,95,/,95,/
CCOC(=O)c1c(C(C)(C)C)oc2ccc(O)cc12,47,83,94,78,30*
Cc1cc(C)n(Cc2ccc(NC(=O)c3nn(C)cc3[N+](=O)[O-])cc2)n1,/,5.3*,/,1.8*,/
COc1ccc2c(c1)Cc1sc(NC(=O)c3ccccc3)nc1-2,78,86,99,84,11*
CC(C)=CCC/C(C)=C/CC(C)(C)CNCCN1CCNCC1,1.5*,1.1*,1.7*,1.2*,0.6*
CCS(=O)(=O)Nc1ccc(C(=O)CC2(O)C(=O)Nc3ccccc32)cc1 (stereo not drawn),101,99,100,99,81
COc1ccc(/C=C2/C(=O)N(CC3CCCO3)C(=S)N2C)c(OC)c1 (stereo not drawn),/,90,/,84,/
